Assay results: ChEMBL document CHEMBL1629418, “Spiroimidazolidinone NPC1L1 inhibitors. Part 2: structure-activity studies and in vivo efficacy” (Bioorg Med Chem Lett, 2010)

Key:
[1] = system: Mus musculus; assay: Inhibition of cholesterol-absorption in mouse at 10 mg/kg, po; assay type: functional
Method in brief: (§1)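 Male C57BL/6 mice received compound orally as a suspension in 0.2 mL of 0.25% methocel. After 30 min, mice were given 0.2 mL oral [3H]cholesterol in IntraLipid. Mice were euthanized at 1.5 h or 5 h. Plasma [3H]cholesterol was counted from cardiac-puncture blood; liver was saponified for [3H]cholesterol. Six data points per dose were averaged; % inhibition reported.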

[2] = target: T1, NPC1-like intracellular cholesterol transporter 1 (Homo sapiens, UniProt Q9UHC9); assay: Displacement of [35S](2S,3S,4S,5R,6S)-6-(4-((2S,3R)-3-((S)-3-(4-fluorophenyl)-3-hydroxypropyl)-1-(4-(3-(methylsulfonamido)prop-1-ynyl)phenyl)-4-oxoazetidin-2-yl)phenoxy)-3,4,5-trihydroxytetrahydro-2H-pyran-2-carboxylic acid from human NCP1L1 expressed in HEK 293; assay type: cell-based, HEK293
T1 sequence (Q9UHC9 whole entry): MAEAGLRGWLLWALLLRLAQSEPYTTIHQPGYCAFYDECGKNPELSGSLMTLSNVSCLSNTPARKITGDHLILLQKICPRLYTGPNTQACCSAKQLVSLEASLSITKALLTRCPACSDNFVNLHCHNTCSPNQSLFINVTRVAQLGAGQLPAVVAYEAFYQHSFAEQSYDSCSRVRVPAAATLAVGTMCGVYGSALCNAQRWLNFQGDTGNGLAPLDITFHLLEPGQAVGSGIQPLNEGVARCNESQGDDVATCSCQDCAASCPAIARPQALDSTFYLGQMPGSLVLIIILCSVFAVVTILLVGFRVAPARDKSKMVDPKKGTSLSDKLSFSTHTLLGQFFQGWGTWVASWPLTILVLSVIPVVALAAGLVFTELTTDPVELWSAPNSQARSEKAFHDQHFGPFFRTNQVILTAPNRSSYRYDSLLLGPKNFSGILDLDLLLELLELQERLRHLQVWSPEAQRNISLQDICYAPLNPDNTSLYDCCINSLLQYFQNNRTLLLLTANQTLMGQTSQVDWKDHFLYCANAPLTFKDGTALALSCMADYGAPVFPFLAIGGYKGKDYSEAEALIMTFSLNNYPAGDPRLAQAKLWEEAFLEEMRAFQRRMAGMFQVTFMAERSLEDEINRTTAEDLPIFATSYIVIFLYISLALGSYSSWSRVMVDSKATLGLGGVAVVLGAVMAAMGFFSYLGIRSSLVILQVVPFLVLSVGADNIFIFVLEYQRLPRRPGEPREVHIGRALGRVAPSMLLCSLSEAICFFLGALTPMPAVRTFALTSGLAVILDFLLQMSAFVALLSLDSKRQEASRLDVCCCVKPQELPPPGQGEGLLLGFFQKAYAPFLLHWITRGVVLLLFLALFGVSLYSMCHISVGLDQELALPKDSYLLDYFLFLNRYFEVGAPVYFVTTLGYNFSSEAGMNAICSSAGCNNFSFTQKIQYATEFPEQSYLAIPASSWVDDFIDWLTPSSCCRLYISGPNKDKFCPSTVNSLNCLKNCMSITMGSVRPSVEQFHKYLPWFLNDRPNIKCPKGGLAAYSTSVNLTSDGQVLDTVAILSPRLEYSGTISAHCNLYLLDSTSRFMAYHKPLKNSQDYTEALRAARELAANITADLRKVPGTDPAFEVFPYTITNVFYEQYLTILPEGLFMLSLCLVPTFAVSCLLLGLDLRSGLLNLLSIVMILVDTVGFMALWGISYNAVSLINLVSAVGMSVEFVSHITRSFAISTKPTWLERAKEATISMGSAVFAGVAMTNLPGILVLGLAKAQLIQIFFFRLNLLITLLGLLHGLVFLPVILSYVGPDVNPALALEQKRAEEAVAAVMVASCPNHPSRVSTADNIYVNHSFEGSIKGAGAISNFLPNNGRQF

[3] = system: Mus musculus; assay: Inhibition of cholesterol-absorption in mouse plasma at 100 mg/kg, po; assay type: functional; method in brief: as §1
[4] = system: Mus musculus; assay: Inhibition of cholesterol-absorption in mouse liver at 100 mg/kg, po; assay type: functional; method in brief: as §1
[5] = target: NPC1-like intracellular cholesterol transporter 1 (Mus musculus) (UniProt Q6T3U4); assay: Displacement of [35S](2S,3S,4S,5R,6S)-6-(4-((2S,3R)-3-((S)-3-(4-fluorophenyl)-3-hydroxypropyl)-1-(4-(3-(methylsulfonamido)prop-1-ynyl)phenyl)-4-oxoazetidin-2-yl)phenoxy)-3,4,5-trihydroxytetrahydro-2H-pyran-2-carboxylic acid from mouse NCP1L1 expressed in mouse brush border membrane; assay type: cell membranes
[6] = system: Mus musculus; assay: Inhibition of [3H]cholesterol absorption in C57BL/6 mouse plasma at 1 mg/kg, po after 1.5 hrs; assay type: functional; conditions: C57BL/6, Plasma; method in brief: as §1
[7] = system: Mus musculus; assay: Inhibition of [3H]cholesterol absorption in C57BL/6 mouse plasma at 1 mg/kg, po after 5 hrs; assay type: functional; conditions: C57BL/6, Plasma; method in brief: as §1
[8] = target: T2, NPC1-like intracellular cholesterol transporter 1 (Homo sapiens) (UniProt Q9UHC9); assay: Binding affinity to human NPC1L1
T2 sequence (whole entry): T1 sequence (Q9UHC9 whole entry)

Sequence of NPC1-like intracellular cholesterol transporter 1 (Mus musculus) (Q6T3U4 21-1333 limits assumed): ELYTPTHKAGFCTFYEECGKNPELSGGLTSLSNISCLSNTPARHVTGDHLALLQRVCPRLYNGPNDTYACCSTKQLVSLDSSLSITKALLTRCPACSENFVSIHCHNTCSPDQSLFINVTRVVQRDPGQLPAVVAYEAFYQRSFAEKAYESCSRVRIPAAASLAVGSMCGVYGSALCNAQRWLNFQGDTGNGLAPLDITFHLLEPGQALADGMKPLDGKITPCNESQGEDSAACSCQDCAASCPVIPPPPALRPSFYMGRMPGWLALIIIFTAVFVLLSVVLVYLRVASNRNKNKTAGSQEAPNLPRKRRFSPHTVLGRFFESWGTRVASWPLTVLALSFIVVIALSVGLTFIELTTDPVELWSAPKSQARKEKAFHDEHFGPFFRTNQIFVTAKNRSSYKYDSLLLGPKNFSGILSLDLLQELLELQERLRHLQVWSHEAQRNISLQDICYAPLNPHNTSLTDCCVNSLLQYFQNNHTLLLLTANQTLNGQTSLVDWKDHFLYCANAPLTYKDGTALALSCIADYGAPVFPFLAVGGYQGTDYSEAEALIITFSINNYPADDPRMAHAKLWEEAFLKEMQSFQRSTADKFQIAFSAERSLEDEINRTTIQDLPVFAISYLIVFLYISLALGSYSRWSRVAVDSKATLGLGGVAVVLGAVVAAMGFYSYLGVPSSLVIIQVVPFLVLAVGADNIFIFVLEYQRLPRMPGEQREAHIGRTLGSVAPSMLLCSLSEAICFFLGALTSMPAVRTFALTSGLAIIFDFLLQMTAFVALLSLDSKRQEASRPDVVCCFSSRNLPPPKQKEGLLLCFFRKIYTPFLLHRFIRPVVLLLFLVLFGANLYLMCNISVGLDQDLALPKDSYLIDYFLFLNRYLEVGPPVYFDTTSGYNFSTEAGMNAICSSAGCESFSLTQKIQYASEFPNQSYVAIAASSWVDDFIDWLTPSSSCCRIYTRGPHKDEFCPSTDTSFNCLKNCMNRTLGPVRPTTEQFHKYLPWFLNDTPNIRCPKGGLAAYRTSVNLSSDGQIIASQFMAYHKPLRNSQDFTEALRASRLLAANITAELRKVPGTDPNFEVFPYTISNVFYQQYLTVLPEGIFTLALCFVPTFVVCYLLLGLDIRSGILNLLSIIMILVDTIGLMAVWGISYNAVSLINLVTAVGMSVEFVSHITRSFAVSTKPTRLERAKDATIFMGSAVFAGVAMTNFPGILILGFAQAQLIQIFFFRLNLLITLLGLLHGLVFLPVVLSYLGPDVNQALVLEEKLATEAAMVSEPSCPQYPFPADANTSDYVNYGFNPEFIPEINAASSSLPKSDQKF

IC50 [2] [µM]	SMILES	other results
	CC(C)(C)OC(=O)NCCCCNC(=O)CN1CN(c2ccccc2)C2(CCN(C(=O)c3ccc(C(C)(C)C)cc3)CC2)C1=O	inhibition in vivo at 10 mg/kg [1]: 7%
14	O=C(CN1CN(c2ccccc2)C2(CCN(C(=O)c3ccc(C4CCCCC4)cc3)CC2)C1=O)NCCCO	inhibition in vivo at 10 mg/kg [1]: 42%; inhibition in vivo at 100 mg/kg [3]: 43%; inhibition in vivo at 100 mg/kg [4]: 70%
4.8	O=C(CN1CN(c2ccccc2)C2(CCN(C(=O)c3ccc(C4CCCCC4)cc3)CC2)C1=O)N1CCN(C(=O)c2ccccc2)CC1	inhibition in vivo at 100 mg/kg [3]: 52%; inhibition in vivo at 100 mg/kg [4]: 46%; IC50 [5]: 19 µM
1.7	O=C(CN1CN(c2ccccc2)C2(CCN(C(=O)c3ccc(C4CCCCC4)cc3)CC2)C1=O)NCCCCO	inhibition in vivo at 10 mg/kg [1]: 52%
1	CC(C)(C)OC(=O)N1CCN(C(=O)CN2CN(c3ccccc3)C3(CCN(C(=O)c4ccc(C(C)(C)C)cc4)CC3)C2=O)CC1	IC50 [5]: 49 µM
8.2	CCOC(=O)C1CCCN(C(=O)CN2CN(c3ccccc3)C3(CCN(C(=O)c4ccc(C(C)(C)C)cc4)CC3)C2=O)C1 (configuration not stated)	
12	CC1CCCN(C(=O)CN2CN(c3ccccc3)C3(CCN(C(=O)c4ccc(C(C)(C)C)cc4)CC3)C2=O)C1 (configuration not stated)	
12.2	CC(C)(C)c1ccc(C(=O)N2CCC3(CC2)C(=O)N(CC(=O)N2CCCC(O)C2)CN3c2ccccc2)cc1 (configuration not stated)	
5.5	CC(C)(C)OC(=O)NCCCCNC(=O)CN1CN(c2ccccc2)C2(CCN(C(=O)c3ccc(C4CCCCC4)cc3)CC2)C1=O	
4.5	COC(=O)CCNC(=O)CN1CN(c2ccccc2)C2(CCN(C(=O)c3ccc(C4CCCCC4)cc3)CC2)C1=O	
8.3	CC(C)(C)OC(=O)NC1CCN(C(=O)CN2CN(c3ccccc3)C3(CCN(C(=O)c4ccc(C(C)(C)C)cc4)CC3)C2=O)CC1	
6.4	CCn1nc(Cc2ccccc2)cc1C1CCN(C(=O)CN2CN(c3ccccc3)C3(CCN(C(=O)c4ccc(C(C)(C)C)cc4)CC3)C2=O)CC1	
2.5	CS(=O)(=O)NCCCNC(=O)CN1CN(c2ccccc2)C2(CCN(C(=O)c3ccc(C4CCCCC4)cc3)CC2)C1=O	inhibition in vivo at 10 mg/kg [1]: 42%; inhibition in vivo at 100 mg/kg [3]: < 5%; inhibition in vivo at 100 mg/kg [4]: < 5%
3.8	CC(C)(C)c1ccc(C(=O)N2CCC3(CC2)C(=O)N(CC(=O)NCCCCCO)CN3c2ccccc2)cc1	
4.2	CC(C)(C)OC(=O)NC1CCCN(C(=O)CN2CN(c3ccccc3)C3(CCN(C(=O)c4ccc(C(C)(C)C)cc4)CC3)C2=O)C1 (configuration not stated)	
1.3	CC1(C)CC(OC(=O)CN2CN(c3ccccc3)C3(CCN(C(=O)c4ccc(C(C)(C)C)cc4)CC3)C2=O)CC(C)(C)N1	
10.3	CC(C)(C)c1ccc(C(=O)N2CCC3(CC2)C(=O)N(CC(=O)NCCCCNS(C)(=O)=O)CN3c2ccccc2)cc1	
15	CC(C)(C)c1ccc(C(=O)N2CCC3(CC2)C(=O)N(CC(=O)N2CCN(S(=O)(=O)c4ccccc4)CC2)CN3c2ccccc2)cc1	
3.9	CCC1CCCN(C(=O)CN2CN(c3ccccc3)C3(CCN(C(=O)c4ccc(C(C)(C)C)cc4)CC3)C2=O)C1 (configuration not stated)	
3.8	CC(C)(C)OC(=O)NCC1CCCN(C(=O)CN2CN(c3ccccc3)C3(CCN(C(=O)c4ccc(C5CCCCC5)cc4)CC3)C2=O)C1 (configuration not stated)	
4.2	CCOC(=O)C1CCCN(C(=O)CN2CN(c3ccccc3)C3(CCN(C(=O)c4ccc(C5CCCCC5)cc4)CC3)C2=O)C1 (configuration not stated)	
	O=C1[C@H](CC[C@H](O)c2ccc(F)cc2)[C@@H](c2ccc(O)cc2)N1c1ccc(F)cc1 [EZETIMIBE]	inhibition in vivo at 1 mg/kg [6]: 7%; inhibition in vivo at 1 mg/kg [7]: 90%
1.1	O=C(CN1CN(c2ccccc2)C2(CCN(C(=O)c3ccc(C4CCCCC4)cc3)CC2)C1=O)N1CCCCC1	
4.4	CC(C)(C)OC(=O)NC1CCCN(C(=O)CN2CN(c3ccccc3)C3(CCN(C(=O)c4ccc(C5CCCCC5)cc4)CC3)C2=O)C1 (configuration not stated)	

IC50 [2] [µM]	SMILES	other results
22	CC(C)(C)c1ccc(C(=O)N2CCC3(CC2)C(=O)N(CC(=O)N2CCNCC2)CN3c2ccccc2)cc1	
4.2	CC(C)(C)OC(=O)NCC1CCN(C(=O)CN2CN(c3ccccc3)C3(CCN(C(=O)c4ccc(C(C)(C)C)cc4)CC3)C2=O)CC1	
	COC(=O)CCCNC(=O)CN1CN(c2ccccc2)C2(CCN(C(=O)c3ccc(C(C)(C)C)cc3)CC2)C1=O	inhibition in vivo at 10 mg/kg [1]: 35%
3.1	CCOC(=O)C1CCN(C(=O)CN2CN(c3ccccc3)C3(CCN(C(=O)c4ccc(C(C)(C)C)cc4)CC3)C2=O)CC1	
3.1	NCCCNC(=O)CN1CN(c2ccccc2)C2(CCN(C(=O)c3ccc(C4CCCCC4)cc3)CC2)C1=O	
26.5	NCCNC(=O)CN1CN(c2ccccc2)C2(CCN(C(=O)c3ccc(C4CCCCC4)cc3)CC2)C1=O	
19.2	CC(C)(C)c1ccc(C(=O)N2CCC3(CC2)C(=O)N(CC(=O)NCCO)CN3c2ccccc2)cc1	
9.4	CC(C)(C)OC(=O)NCCNC(=O)CN1CN(c2ccccc2)C2(CCN(C(=O)c3ccc(C(C)(C)C)cc3)CC2)C1=O	
8.7	CCN(CC)C(=O)C1CCCN(C(=O)CN2CN(c3ccccc3)C3(CCN(C(=O)c4ccc(C(C)(C)C)cc4)CC3)C2=O)C1 (configuration not stated)	
	COC(=O)CCNC(=O)CN1CN(c2ccccc2)C2(CCN(C(=O)c3ccc(C(C)(C)C)cc3)CC2)C1=O	inhibition in vivo at 10 mg/kg [1]: 44%
4	CC(C)(C)c1ccc(C(=O)N2CCC3(CC2)C(=O)N(CC(=O)N2CCC(CO)CC2)CN3c2ccccc2)cc1	
2.6	CCC1CCCN(C(=O)CN2CN(c3ccccc3)C3(CCN(C(=O)c4ccc(C5CCCCC5)cc4)CC3)C2=O)C1 (configuration not stated)	
3.5	CC(C)(C)OC(=O)N1CCN(C(=O)CN2CN(c3ccccc3)C3(CCN(C(=O)c4ccc(C5CCCCC5)cc4)CC3)C2=O)CC1	inhibition in vivo at 100 mg/kg [3]: 4.5%; inhibition in vivo at 100 mg/kg [4]: 58%; IC50 [5]: 49 µM
0.6	CC1(C)CC(OC(=O)CN2CN(c3ccccc3)C3(CCN(C(=O)c4ccc(C5CCCCC5)cc4)CC3)C2=O)CC(C)(C)N1	
8.3	CC(C)(C)c1ccc(C(=O)N2CCC3(CC2)C(=O)N(CC(=O)NCCCCO)CN3c2ccccc2)cc1	
4.6	CCc1nn(CC)c(C2CCN(C(=O)CN3CN(c4ccccc4)C4(CCN(C(=O)c5ccc(C(C)(C)C)cc5)CC4)C3=O)CC2)c1CC	
3.7	COC(=O)CNC(=O)CN1CN(c2ccccc2)C2(CCN(C(=O)c3ccc(C4CCCCC4)cc3)CC2)C1=O	
5.4	CCc1c(C)c(C2CCN(C(=O)CN3CN(c4ccccc4)C4(CCN(C(=O)c5ccc(C(C)(C)C)cc5)CC4)C3=O)CC2)nn1CC	
4.8	CC(C)(C)OC(=O)NC1CCN(C(=O)CN2CN(c3ccccc3)C3(CCN(C(=O)c4ccc(C5CCCCC5)cc4)CC3)C2=O)CC1	
49	CC(C)(C)c1ccc(C(=O)N2CCC3(CC2)C(=O)N(CC(=O)NCCNS(C)(=O)=O)CN3c2ccccc2)cc1	
3.6	CC1CCCN(C(=O)CN2CN(c3ccccc3)C3(CCN(C(=O)c4ccc(C5CCCCC5)cc4)CC3)C2=O)C1 (configuration not stated)	
	CC(C)(C)c1ccc(C(=O)N2CCC3(CC2)C(=O)N(CC(=O)N2CCCCC2)CN3c2ccccc2)cc1	Activity [8]: 2.5 µM
8.2	CC(C)(C)c1ccc(C(=O)N2CCC3(CC2)C(=O)N(CC(=O)N2CCCC(CO)C2)CN3c2ccccc2)cc1 (configuration not stated)	
